36 sequences from the EternaBench riboswitch data can be followed below.

For this series, the system named is MS2 coat protein. As to the kind of experiment: apparent Kd, MS2 coat protein; higher = weaker binding; RNA-MaP array; FMN 200 µM where present. A digest of the protocol: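 Each design was made on Illumina sequencing-chip clusters by stalled E. coli RNA polymerase and titrated with SNAP-549-labelled MS2 coat protein from 0.7 or 1.5 nM, doubling to 3 µM, in the absence and then the presence of constant ligand. The buffer was 100 mM Tris-HCl pH 7.5, 80 mM KCl, 4 mM MgCl2, BSA, DTT, yeast tRNA and Tween-20. The apparent Kd is the median of filtered per-cluster fits of binding curves, with green signal normalised to red-channel RNA signal and control-cluster median Fmax.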

Where [1] appears, read: designed as: ON switch for flavin mononucleotide, no ligand.
Setting [2] is: ligand present: flavin mononucleotide, designed as: ON switch for flavin mononucleotide.
Setting [3] is: designed as: OFF switch for flavin mononucleotide, no ligand.
The mark [4] stands for this setting: ligand present: flavin mononucleotide, designed as: OFF switch for flavin mononucleotide.

As a reminder, the apparent Kd is the concentration giving half-maximal binding under the conditions of the assay. Turning to “GUGGCCUAGGCACAGGAUAUGUUUCUCGUAACAUGAGGAUCACCCAUGUGCCUUUGAGAUUUUAUGCAGAAGGGUGCACGCCACG”, the “apparent Kd” value runs as follows: under setting [1], 488 nM; under setting [2], 24.3 nM.

In the case of “AAAUAAAAUAUAGGAUAUGGAAACAUGAGGAUCACCCAUGUAUGAUAAGAUAAAUAAUGAUAUAGCCAGAAGGAUACAAUAUAA”, the “apparent Kd” value was 31 nM under setting [1] and 38.3 nM under setting [2].

Turning to “CUUAUGUAAGGAUAUCAGUAGUAAAAAAAUAAAAUUACUACUGAGAAGGUACAUGAGGAUCACCCAUGUAUCUU”, the “apparent Kd” value under setting [3] came to 17.6 nM and the “apparent Kd” value under setting [4] is 14 nM.

As for “UUACUCAUGUAAGGAUAUGCAGCUGAAACGGCUGCAGAAGGUACUAUAAUACAUGAGGAUCACCCAUGUAAAAUAAAUAAAGUU”, the “apparent Kd” value runs as follows: under setting [1], 24.1 nM; under setting [2], 14.6 nM.

As for “CAGUACUGAGGAUAUACAUGAGGAUCACCCAUGUGCCUAAGGUAGGAUACUACCAUUAGUAGAAGGCAGUACUG”, the “apparent Kd” value was 13.8 nM under setting [3] and 29.6 nM under setting [4].

Regarding “CGCAACUCAGAUCUGUUAAACAUGAGGAUCACCCAUGUAUUGAGAAGGAGGAAGAAGAGAGAUUCCUAGGAUAUCAGAGUUGCG”, the “apparent Kd” value came to 6.62 nM under setting [3] and 6.98 nM under setting [4].

For the sequence “AUGGUGACGUAGAAGGGUGACAUGAGGAUCACCCAUGUGCCGAUAUUUCUCGAGAUAUGUCGGCCACAGGAUAUACGUACCAUC”, the “apparent Kd” value was determined as 39.3 nM under setting [1] and 83.3 nM under setting [2].

On to “UUCAACGAUGAAGGAUAUGUAUAAACAUGAGGACAUGAGGAUCACCCAUGUUGAUCACCCAUGUAGCAGAAGGUCAACAUGAGG”, for which the “apparent Kd” value runs as follows: under setting [1], 360 nM; under setting [2], 142 nM.

As for “UGUCGGAGCAGAGGAUAUUACAUGAGGAUCACCCAUGUAUGAACCAAUAGCUUGAAACAGCAAUGUAAGAAGGCUGCUCCGACA”, the “apparent Kd” value runs as follows: under setting [3], 7.66 nM; under setting [4], 84.2 nM.

As to “AUCCGACAUGAGGAUCACCCAUGUCAGGAUAUGGACUGACAUCGAAAGGAUGGAAGAACCAGAAGGGACUGGGC”, the “apparent Kd” value was found to be 28.2 nM under setting [3] and 48.5 nM under setting [4].

Take “AGCGGGUGGGUAGGAUAUGGCUAUGUCUCAUUGCUAGAAGGACCAGCUGCUACAUGAGGAUCACCCAUGUCGUAGUGCACCCAG”: the “apparent Kd” value is, setting by setting: under setting [1], 195 nM; under setting [2], 12.7 nM.

In the case of “AACAUGUCAGGAUAUGUGACAUGGCUCUUCGGAGCAAGAUCACAGAAGGGACAUGAGGAUCACCCAUGUCGAUC”, the “apparent Kd” value reads like this: under setting [3], 38.7 nM; under setting [4], 156 nM.

For the sequence “AUAUCCUAGAUAGGAUAUACUGAGGUUGAAUGGGUAGAAGGAUCGUUAGGGUGGACUACAUGAGGAUCACCCAUGUUGUUUAUU”, the “apparent Kd” value came to 213 nM under setting [1] and 208 nM under setting [2].

Regarding “UAGAUGGGAGGAUAUGCGUAGAUACGGAUUCGUGUAGUGCUACAUGAGGAUCACCCAUGUAGAAGGCCCGUCUU”, the “apparent Kd” value is, setting by setting: under setting [3], 15.2 nM; under setting [4], 18.3 nM.

Consider “AAAAUGGUCUAGGAUAUGACAAAUCUGAGCACGUCAGAAGGAGACACAUGAGGAUCACCCAUGUGGGUGCGAAA”, for which the “apparent Kd” value came out at 36.1 nM under setting [3] and 189 nM under setting [4].

As for “GCCUACUGGCGAGGAUAUUCUGUGCGGUUCCGGCUCGUGUCUGUUACAUGAGGAUCACCCAUGUGGGAGAAGGUGUCUGUGGCC”, the “apparent Kd” value runs as follows: under setting [3], 7.53 nM; under setting [4], 7.41 nM.

In the case of “GGAGAACAUGAGGAUCACCCAUGUGAGAGGGAUGUAGGAUAUGUGAGGAGUAAAGGAGGGACAGAAGGACAGAGAU”, the “apparent Kd” value by setting is: under setting [1], 45.8 nM; under setting [2], 43.8 nM.

Turning to “AUACAUGAGGAUCACCCAUGUAAUUAAUUAACUAGUAAGAUCUAGGAUAUCAGCUCGUUUAGAGCUGAGAAGGAGAUCACAUGU”, the “apparent Kd” value runs as follows: under setting [1], 36.8 nM; under setting [2], 15.6 nM.

Turning to “AGGCGAGUAGGAUAUGCAUAUUUACAGGAAAGCUGGAUGGUACAUGAGGAUCACCCAUGUAGAAGGGCUCUGAA”, the “apparent Kd” value by setting is: under setting [3], 18.7 nM; under setting [4], 20.7 nM.

For the sequence “AUUACAUGAGGAUCACCCAUGUACAGAACGUUUCAUUACAGUGAGGAUAUACGAAAUGUAAAAGCGUAGAAGGCACUGGGUACA”, the “apparent Kd” value is, setting by setting: under setting [1], 29.5 nM; under setting [2], 22.2 nM.

On to “UGUCCUUGAGGCUCGGACGUGUCGCCAGAAGGCAAUUUCUGACAUGAGGAUCACCCAUGUCCAAUUGAGGAUAUGGCUGCGAAG”, for which the “apparent Kd” value by setting is: under setting [1], 27.2 nM; under setting [2], 7.52 nM.

Regarding “UUAUGACCGUAAAUAAGGUUGUCGAAGGAUAUUACAGGAGUACGAUCACAUGAGGAUCACCCAUGUAAGAAGGUCGAUACGCUG”, the “apparent Kd” value came out at 17 nM under setting [3] and 76.4 nM under setting [4].

On to “CGAAGUCCGUAGAAGGGUGACAUGAGGAUCACCCAUGUGCGAGCGGAUGGAGUCAGCGGCUCGCCACAGGAUAUACGGAGCACG”, for which the “apparent Kd” value runs as follows: under setting [1], 30.6 nM; under setting [2], 65.3 nM.

For the sequence “ACUUACUGAGGAUAUACAUAGAUUUACAUGAGGAUCACCCAUGUUCCUCUAUGUAUAAAUGUAGAAGGCAGAAGUG”, the “apparent Kd” value is 22.4 nM under setting [3] and 120 nM under setting [4].

On to “UGAAGUGGCGACAUGAGGAUCACCCAUGUAUGGUAUUCAACCAGAAGGCAUGUUGAGGAAUUACAUGAGGAUAUGGGAGAUCUA”, for which the “apparent Kd” value under setting [1] was determined as 314 nM and the “apparent Kd” value under setting [2] is 121 nM.

With “UUACUACAUGAGGAUCACCCAUGUCAGGAUAUUGUCUAUACUUUGGAAUAUGUGUCGAUAAGAAGGGACUAUAU”, the “apparent Kd” value runs as follows: under setting [3], 18.9 nM; under setting [4], 21.5 nM.

As to “UACGGACAUGAGGAUCACCCAUGUGAGGAUAUCGGUACCGAUAGCAUAAUAUACUCGGCGAGAAGGCACAGCGU”, the “apparent Kd” value by setting is: under setting [3], 30 nM; under setting [4], 31.8 nM.

Turning to “GAUGUAUUCGUAGGAUAUCCGUCGCCACCGUGUGGAGAAGGACGAACAUGAGGAUCACCCAUGUAUCAUGGUGUAGACGCUUUC”, the “apparent Kd” value was determined as 63.6 nM under setting [3] and 70.9 nM under setting [4].

On to “GUCAGCUCGUGAGGAUAUACAACUCUGCUUCGGCAGUGUAUUAAGAUCACAUGAGGAUCACCCAUGUAGAAGGCACGAGCUGAU”, for which the “apparent Kd” value is 11.5 nM under setting [3] and 178 nM under setting [4].

Take “AUAUAUAUAUCAGGAUAUGGACAGGCCUGUCCGUAUUGAGACAGUAACAUGAGGAUCACCCAUGUCCAGAAGGGAUAUAUAUAU”: the “apparent Kd” value under setting [3] turned out to be 51.5 nM and the “apparent Kd” value under setting [4] was 59.2 nM.

Turning to “GUGCCUAACUAGAAGGCAGCAUGCAAAGCAUUCUGAGGAUAUGGGUUCCGGAAACGGACAUGAGGAUCACCCAUGUGGCACAAA”, the “apparent Kd” value came to 482 nM under setting [1] and 34.7 nM under setting [2].

With “GUAAAUCAUGUAGGAUAUGCAUGGCGAAGCUACGCAGAAGGACAUGAGGAUCACCCAUGUUCUGGCUACCGGAUACGGUGGCAA”, the “apparent Kd” value runs as follows: under setting [3], 21.1 nM; under setting [4], 87.6 nM.

Turning to “UGUCUGAUCUAAUAACAUGAGGAUCACCCAUGUGUUCACAACUAGGAUAUCGAUUGUUAAGAAAUCGAGAAGGAGUAUACAUUA”, the “apparent Kd” value runs as follows: under setting [3], 44.8 nM; under setting [4], 50.8 nM.

“UAUAUAUAGUAAGGAUAUGUAUUAAUAUUAUAAACAGAAGGUACUGACAUGAGGAUCACCCAUGUUUUAGUGUGGGCAUGUAGA”: the “apparent Kd” value runs as follows: under setting [3], 87.6 nM; under setting [4], 128 nM.

In the case of “GCUGUGGCAUGAGGAUAUGGUCAGGUUUCCUGACCAGAAGGCAUGUCAAUAGACAUGAGGAUCACCCAUGUAGUUAACACAGCA”, the “apparent Kd” value reads like this: under setting [1], 514 nM; under setting [2], 45.9 nM.

In the case of “AUCAGCUCGUCAGGAUAUACGUCACUGCUUCGGCAGUGUGGUAAGAUUACAUGAGGAUCACCCAUGUAGAAGGGACGAGCUGAU”, the “apparent Kd” value was 6 nM under setting [3] and 8.61 nM under setting [4].
